# In ChEMBL document CHEMBL4477177, “Antituberculosis Activity of a Naturally Occurring Flavonoid, Isorhamnetin” (J Nat Prod, 2016):
# The source made the active and inactive calls. The calls are words filed in the database; no cut-off is given here.
# Key:
# [1] = tested on: Mycobacterium tuberculosis; experiment: Antitubercular activity against Mycobacterium tuberculosis H37Rv P887 incubated for 1 to 9 days by inverted microscopic analysis; type: functional
# Outline: (§1)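 Bacteria immobilised in 0.5% agarose within microfluidic channels of a 96-well chip. Compound (0–632 μM; rifampicin 0–19.4 μM) supplied in Middlebrook 7H9 with 10% OADC and allowed to diffuse in. Incubated at 37 °C; channel boundary imaged by inverted microscopy (40×) at 1, 3, 5, 7 and 9 days. MIC90 taken as lowest concentration giving 90% growth inhibition. Triplicate.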
# [2] = Cytotoxicity against human HaCaT cells assessed as cell survival rate at 16 uM after 24 hrs by MTT assay; type: cell-based; conditions: read-out: Survival
# Outline: (§2)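 Cells treated for 24 h with test agent (0–400 μM) or rifampicin (0–16 μM), then MTT assay. Survival taken as A570 of treated cells over A570 of untreated cells, as a percentage. Average of triplicates from three independent experiments.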
# [3] = Cytotoxicity against mouse NIH/3T3 cells assessed as cell survival rate at 16 uM after 24 hrs by MTT assay; type: cell-based, NIH3T3; conditions: read-out: Survival; outline: as §2
# [4] = Cytotoxicity against human MRC5 cells assessed as cell survival rate at 16 uM after 24 hrs by MTT assay; type: cell-based; conditions: read-out: Survival; outline: as §2
# [5] = tested on: Mycobacterium tuberculosis; experiment: Antitubercular activity against MDR Mycobacterium tuberculosis X23 incubated for 1 to 9 days by inverted microscopic analysis; type: functional
# [6] = tested on: Mycobacterium tuberculosis; experiment: Antitubercular activity against XDR Mycobacterium tuberculosis X59 incubated for 1 to 9 days by inverted microscopic analysis; type: functional; outline: as §1
# [7] = tested on: Mycobacterium tuberculosis; experiment: Antitubercular activity against XDR Mycobacterium tuberculosis X24 incubated for 1 to 9 days by inverted microscopic analysis; type: functional; outline: as §1
structure (smiles),measurement,setting,value
CO[C@H]1/C=C/O[C@@]2(C)Oc3c(C)c(O)c4c(O)c(c(/C=N/N5CCN(C)CC5)c(O)c4c3C2=O)NC(=O)/C(C)=C\C=C\[C@H](C)[C@H](O)[C@@H](C)[C@@H](O)[C@@H](C)[C@H](OC(C)=O)[C@@H]1C [RIFAMPIN],MIC90,[1],0.61 µM
same,"viability at 24 h, 16 µM",[2],55%
same,"viability at 24 h, 16 µM",[3],62%
same,"viability at 24 h, 16 µM",[4],53%
same,MIC90,[5],inactive
same,MIC90,[6],inactive
same,MIC90,[7],inactive
